Results reported in ChEMBL document CHEMBL4033780, “Lipidated Brartemicin Analogues Are Potent Th1-Stimulating Vaccine Adjuvants” (J Med Chem, 2018).

Test: Toxicity in Atlantic horseshoe crab blood limulus amebocyte lysate by chromogenic endotoxin test
Conditions: limulus polyphemus
In short: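 Endotoxin was measured by chromogenic Limulus amebocyte lysate assay at a sensitivity of ≤0.1 EU/mL.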

Row | SMILES | Activity
1 | CCCCCCCCCCCCCCCCCCOc1cc(C)c(C(=O)OC[C@H]2O[C@H](O[C@H]3O[C@H](COC(=O)c4c(C)cc(OCCCCCCCCCCCCCCCCCC)cc4OCc4ccccc4)[C@@H](OCc4ccccc4)[C@H](OCc4ccccc4)[C@H]3OCc3ccccc3)[C@H](OCc3ccccc3)[C@@H](OCc3ccccc3)[C@@H]2OCc2ccccc2)c(OCc2ccccc2)c1 | <= 0.1 EU/ml
2 | CCCCOc1ccc(C(=O)OC[C@H]2O[C@H](O[C@H]3O[C@H](COC(=O)c4ccc(OCCCC)cc4OCc4ccccc4)[C@@H](OCc4ccccc4)[C@H](OCc4ccccc4)[C@H]3OCc3ccccc3)[C@H](OCc3ccccc3)[C@@H](OCc3ccccc3)[C@@H]2OCc2ccccc2)c(OCc2ccccc2)c1 | <= 0.1 EU/ml
3 | O=C(OC[C@H]1O[C@H](O[C@H]2O[C@H](COC(=O)c3ccc(OCc4ccccc4)cc3OCc3ccccc3)[C@@H](OCc3ccccc3)[C@H](OCc3ccccc3)[C@H]2OCc2ccccc2)[C@H](OCc2ccccc2)[C@@H](OCc2ccccc2)[C@@H]1OCc1ccccc1)c1ccc(OCc2ccccc2)cc1OCc1ccccc1 | <= 0.1 EU/ml
4 | COc1ccc(C(=O)OC[C@H]2O[C@H](O[C@H]3O[C@H](COC(=O)c4ccc(OC)cc4OCc4ccccc4)[C@@H](OCc4ccccc4)[C@H](OCc4ccccc4)[C@H]3OCc3ccccc3)[C@H](OCc3ccccc3)[C@@H](OCc3ccccc3)[C@@H]2OCc2ccccc2)c(OCc2ccccc2)c1 | <= 0.1 EU/ml
5 | CCCCCCCOc1ccc(C(=O)OC[C@H]2O[C@H](O[C@H]3O[C@H](COC(=O)c4ccc(OCCCCCCC)cc4)[C@@H](OCc4ccccc4)[C@H](OCc4ccccc4)[C@H]3OCc3ccccc3)[C@H](OCc3ccccc3)[C@@H](OCc3ccccc3)[C@@H]2OCc2ccccc2)cc1 | <= 0.1 EU/ml
6 | CCCCCCCCCCCCCCCCCCOc1ccc(C(=O)OC[C@H]2O[C@H](O[C@H]3O[C@H](COC(=O)c4ccc(OCCCCCCCCCCCCCCCCCC)cc4OCc4ccccc4)[C@@H](OCc4ccccc4)[C@H](OCc4ccccc4)[C@H]3OCc3ccccc3)[C@H](OCc3ccccc3)[C@@H](OCc3ccccc3)[C@@H]2OCc2ccccc2)c(OCc2ccccc2)c1 | <= 0.1 EU/ml
7 | Cc1cc(OCc2ccccc2)cc(OCc2ccccc2)c1C(=O)OC[C@H]1O[C@H](O[C@H]2O[C@H](COC(=O)c3c(C)cc(OCc4ccccc4)cc3OCc3ccccc3)[C@@H](OCc3ccccc3)[C@H](OCc3ccccc3)[C@H]2OCc2ccccc2)[C@H](OCc2ccccc2)[C@@H](OCc2ccccc2)[C@@H]1OCc1ccccc1 | <= 0.1 EU/ml
8 | CCCCCCCCCCCCCCCCCCOc1ccc(C(=O)OC[C@H]2O[C@H](O[C@H]3O[C@H](COC(=O)c4ccc(OCCCCCCCCCCCCCCCCCC)cc4)[C@@H](OCc4ccccc4)[C@H](OCc4ccccc4)[C@H]3OCc3ccccc3)[C@H](OCc3ccccc3)[C@@H](OCc3ccccc3)[C@@H]2OCc2ccccc2)cc1 | <= 0.1 EU/ml
9 | CCCCCCCOc1ccc(C(=O)OC[C@H]2O[C@H](O[C@H]3O[C@H](COC(=O)c4ccc(OCCCCCCC)cc4OCc4ccccc4)[C@@H](OCc4ccccc4)[C@H](OCc4ccccc4)[C@H]3OCc3ccccc3)[C@H](OCc3ccccc3)[C@@H](OCc3ccccc3)[C@@H]2OCc2ccccc2)c(OCc2ccccc2)c1 | <= 0.1 EU/ml
